This is a sample that favours compounds with a hit; in the whole collection about 4.5% have one here.
CHO parental Ca – counter-screen for OX1R antagonists: effect in parental CHO cells; parental CHO-K1, ATP-induced calcium, Fluo-8 fluorescence; hit rate 0.63% among 330,000; inhibition, % at 5.6 µM;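 active means inhibition above that plate's mean sample inhibition plus 3 SD, cut at about 26% in these data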;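 further: 0% = ATP-challenged DMSO wells and 100% = DMSO wells without ATP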
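Material: parental CHO cells / Compound: single nominal dose of 5.6 µM per compound / Signal: Fluo-8 fluorescence / Replicates: singlicate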
TAAR1 ag – agonists of human TAAR1 | activation, % at 3 µM | hit rate 0.99% among 360,000 | Q96RJ0 | AID 624467 | CHO RD-HGA16 TAAR1, Fluo-8 calcium fluorescence; vehicle wells 0%, saturating PEA agonist 100%;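 active means activation above the mean activation of all test compounds in the run plus 3 SD, cut at about 38% in these data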
Target sequence (Q96RJ0 whole entry, looked up): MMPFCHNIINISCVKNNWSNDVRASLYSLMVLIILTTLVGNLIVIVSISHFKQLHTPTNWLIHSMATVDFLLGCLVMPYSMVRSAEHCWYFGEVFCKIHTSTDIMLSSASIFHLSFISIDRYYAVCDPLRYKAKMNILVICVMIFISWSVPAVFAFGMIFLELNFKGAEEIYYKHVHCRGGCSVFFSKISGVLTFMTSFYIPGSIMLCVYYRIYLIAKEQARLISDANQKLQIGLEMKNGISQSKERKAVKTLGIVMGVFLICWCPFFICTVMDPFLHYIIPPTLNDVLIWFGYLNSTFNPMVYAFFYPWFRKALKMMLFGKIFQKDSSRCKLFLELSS
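Assay system – CHO-derived RD-HGA16 cells with stable Gα16 and human TAAR1 · Compound dosing – one-point dosing at 3 µM (nominal) · Incubation – 17-24 h seeding, 75 min 37 °C dye, 30 min RT · Measured by – kinetic Fluo-8 calcium fluorescence · Control set – DMSO vehicle as 0%, PEA at EC100 as 100% · Repeats – single well for each compound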
OX1R antag-1 – blocks the human orexin 1 receptor. O43613. CHO/OX1R cells, Fluo-8 calcium fluorescence, orexin A. inhibition, % at 5 µM. hit rate 0.43% among 330,000;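 active means inhibition above its plate's threshold, mean inhibition of all tested compounds on the plate plus 3 SD, cut at about 37% in these data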;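 further: 0% = orexin A challenge wells and 100% = SB-334867-A antagonist wells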
OX1R antag-2 – blocks the human orexin 1 receptor; O43613; OX1R-expressing cells, FRET antagonist read-out; inhibition, % at 6.6 µM; hit rate 1.8% among 330,000; in the data active means inhibition mostly above about 38%, no sharp cut-off; inactive means mostly below about 40%;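 further: 0% = agonist challenge alone and 100% = reference antagonist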
TAAR1 antagonist – antagonists of human TAAR1 | CHO RD-HGA16 TAAR1, Fluo-8 calcium fluorescence, antagonist | inhibition, % at 3 µM | hit rate 1.5% among 360,000;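 active means inhibition above a per-plate cutoff, the mean inhibition of test compounds on that plate plus 3 SD, cut at about 49% in these data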;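 further: 0% = DMSO plus EC80 beta-PEA response and 100% = DMSO alone without agonist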
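Test system: RD-HGA16 CHO cells with stable hTAAR1 and Gα16 / Probe or stimulus: EC80 β-phenethylamine stimulus / Times: seeding 17-24 h prior, 75-min 37 °C, 30-min RT dye loading / Detection: Fluo-8 calcium-sensitive fluorescence / Read-out basis: % inhibition scaled between DMSO and EC80 PEA controls / Repeats: singlicate, one well per test compound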
GPR7 antag – antagonists of human GPR7 (neuropeptides B/W receptor 1) | GPR7-expressing cells, fluorescence antagonist assay | hit rate 1.1% among 290,000 | inhibition, % at 4.4 µM | P48145; in the data active means inhibition above about 16%, passing the limit was not always enough;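 further: cells stimulated with the agonist NPW; 0% = agonist with vehicle and 100% = vehicle without agonist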
Target sequence (P48145 whole entry, looked up): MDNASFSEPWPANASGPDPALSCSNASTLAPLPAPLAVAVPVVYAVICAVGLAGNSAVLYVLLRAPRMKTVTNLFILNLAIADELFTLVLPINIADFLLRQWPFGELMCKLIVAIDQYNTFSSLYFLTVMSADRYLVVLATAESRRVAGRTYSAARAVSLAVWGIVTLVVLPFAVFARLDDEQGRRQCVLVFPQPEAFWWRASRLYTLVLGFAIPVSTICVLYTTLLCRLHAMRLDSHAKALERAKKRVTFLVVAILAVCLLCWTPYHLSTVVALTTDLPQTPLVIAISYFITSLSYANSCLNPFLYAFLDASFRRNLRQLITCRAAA
Numbers without * were called inactive; · = no result shown.

SMILES	CHO parental Ca	TAAR1 ag	OX1R antag-1	OX1R antag-2	TAAR1 antagonist	GPR7 antag
CCc1ccc(C(=O)COC(=O)c2ccc(-c3nnc(-c4ccccc4)o3)cc2)cc1	-2	4	-12	16	-10	-3
Cc1cccc(OCCCCc2c(C)n[nH]c2C)c1C	43*	6	12	22	-3	-13
COc1cccc(-c2nc(-c3ccc(NC(=O)c4cccs4)cc3)no2)c1	-24	6	-26	24	51*	-6
CCCCCC(C)NC(=O)c1ccoc1C (centres undefined)	-28	1	-31	16	11	-14
COc1cccc(NC(=O)c2cc(-c3cccnc3)nc3c(Cl)cccc23)c1	-3	14	-14	22	57*	-11
COc1ccc2nc(NC3=NC(C(=O)Nc4ccc(C)cc4)CC(=O)N3)nc(C)c2c1 (centres undefined)	-8	·	-6	-5	·	-16
CC1(C)CC[C@]2(C(=O)O)[C@H](O)C[C@]3(C)C(=CCC4[C@@]5(C)C[C@H](O)[C@H](O)[C@@](C)(CO)C5CC[C@]43C)[C@@H]2C1 (some centres undefined)	74*	1	24	7	-22	·
Cc1ccc(C(=O)Nc2ccncc2)cc1[N+](=O)[O-]	0	8	11	14	-1	-5
COc1cccc(CNC(=O)COc2cc3c(c4oc(=O)cc(C)c24)CCC(C)(C)O3)c1	-3	1	-19	31	58*	14
O=C(OCC(=O)N1CCC(c2ccccc2)=N1)c1ccc([N+](=O)[O-])s1	-17	2	-27	61*	8	·
Cc1cccn2c(=O)c3cc(C(=O)NCc4ccco4)c(=N)n(CCOCCO)c3nc12	6	·	-3	44*	·	-3
CC(=O)Nc1cccc(-c2csc(Nc3ccccn3)n2)c1	-12	4	-10	61*	-1	4
COc1ccccc1N1C(=O)c2ccc(C(=O)Nc3nccs3)cc2C1=O	-16	5	-16	44	8	-2
O=C(NCCO)Nc1ccc2nc(-c3ccco3)c(-c3ccco3)nc2c1	-8	·	-116	100*	·	-3
CC(=O)Nc1cccc(-c2ccnc3c2CC(C(=O)Nc2ccc(Cl)cc2)O3)c1 (centres undefined)	·	6	·	·	1	·
Cc1cccnc1CN1CCN(C(=O)c2cc(COc3ccc4ncccc4c3)on2)CC1	60*	10	49*	53	8	-9
CCN(C[C@H]1N[C@@](Cc2ccccc2)(C(=O)OC)[C@H]2C(=O)N(Cc3ccccc3)C(=O)[C@@H]12)C(=O)Nc1ccc(C(F)(F)F)cc1	10	7	29	37*	2	·
O=C(NCC1OCCCN1S(=O)(=O)c1cc(F)ccc1F)C(=O)NC1CCCCC1 (centres undefined)	-14	4	-5	35	5	-12
COc1ccccc1N(CC(=O)Nc1cc(S(=O)(=O)N(C)C)ccc1C)S(=O)(=O)c1cccs1	-16	2	26	34*	8	·
COc1ccc(-c2noc(CCC(=O)NCc3cccnc3)n2)cc1	-9	1	-6	16	22	-10
COc1ccc(C(=O)c2ccc(N(C)C)cc2)c2ccccc12	33*	13	58*	22	13	13
CCOC(=O)N(C)C[C@H]1OCc2cnnn2CCCC(=O)N([C@H](C)CO)C[C@@H]1C	·	5	·	·	-27	·
COc1ccc(N)c2c1C(=O)c1ccccc1C2=O	10	-1	8	70*	5	3
O=C(COC(=O)c1c2c(nc3ccccc13)CCN(Cc1ccccc1)C2)Nc1c(F)cccc1F	-4	13	-1	43	39	5
Cc1cccc(CS(=O)(=O)c2nnc([C@H](Cc3ccccc3)NC(=O)OC(C)(C)C)o2)c1	67*	·	57*	17	·	8
SMILES	CHO parental Ca	TAAR1 ag	OX1R antag-1	OX1R antag-2	TAAR1 antagonist	GPR7 antag
O=C(N/N=C/c1ccc(Cl)cc1)c1ccc2nc[nH]c2c1	·	18	·	·	53*	·
O=C(COC(=O)/C=C/c1ccc(S(=O)(=O)N2CCc3ccccc32)cc1)NC1CCS(=O)(=O)C1 (centres undefined)	-11	2	-20	11	15	-7
O=C(CSc1nc(-c2ccccc2)c(-c2ccccc2)[nH]1)Nc1ccc2c(c1)OCO2	-16	6	5	50*	-7	-11
O=[N+]([O-])c1ccc(O)c(/C=N/Nc2ccccn2)c1	87*	45*	75*	3	73*	-2
COc1ccc(-n2c(C)cc(/C=N/Nc3nc(N4CCOCC4)nc(N4CCOCC4)n3)c2C)cc1	-20	14	-19	12	50*	-11
Cc1ccc(OCCCN2CCC(C(O)(c3ccccc3)c3ccccc3)CC2)cc1	·	31	·	·	13	·
COc1cc(C(=O)Nc2cc3c(cc2N2CCCCC2)n(C)c(=O)n3C)cc(OC)c1OC	-30	0	-47	8	-13	-17
O=C(CC1OC(=O)c2ccccc21)NCC1COc2ccccc2O1 (centres undefined)	-16	0	-18	11	-15	·
Cc1c(N)c(C(C)(C)C)cc(C(C)(C)C)c1[N+](=O)[O-]	-22	16	-30	18	-16	-18
O=S1(=O)CC(N2CCC(Cc3ccccc3)CC2)CN1CCc1ccccc1 (centres undefined)	·	13	·	·	-15	·
COC(=O)c1cc2c(c3c4cc(F)ccc4n(S(=O)(=O)c4ccc(OC)cc4)c13)C(=O)N(Cc1ccccc1OC)C2	·	2	·	·	3	·
COc1ccc(-c2cc(C(=O)OC3CCOC3=O)c3ccccc3n2)cc1 (centres undefined)	-12	5	9	53*	53*	2
O=C(NCCc1ccccc1)c1ccco1	-14	29	-11	5	-2	-12
CCN(CC)S(=O)(=O)c1cc(NC(=O)c2cc(-c3ccccn3)nc3ccccc23)ccc1C	-17	16	-22	15	55*	-8
COc1ccc(/C=N/NC(=O)c2cc(-c3ccccc3)nc3ccccc23)c(OC)c1	-12	6	20	42*	35	-7
FC(F)Sc1ccc(NC(=S)NC(c2ccccc2)c2ccccc2)cc1	39*	15	23	41*	11	2
CC1CCCCC1NC(=S)Nc1ccc(SC(F)F)cc1 (centres undefined)	32	7	40*	63	41	5
Cc1c(NC(=O)c2cc(-c3ccc(F)cc3)on2)c(=O)n(-c2ccccc2)n1C	-13	6	-25	18	-7	-13
CCN(CC(=O)Nc1c(F)cccc1F)C(=O)Cc1n[nH]c(=O)c2ccccc12	-12	1	-23	15	-40	·
CCOC(=O)c1ccc(N2CCN(c3ccccc3F)CC2)c(NC(=O)Nc2cccc(OC)c2)c1	16	10	28	30	69*	-3
O=C(CCN1C(=O)c2ccc([N+](=O)[O-])cc2C1=O)Nc1ccc(O)cc1C(=O)O	-6	14	-14	56*	1	-4
O=C(CCCCCn1c(=O)[nH]c2ccsc2c1=O)NCc1ccc2c(c1)OCO2	-18	8	-38	26	5	-11
COC(=O)c1cccc(OCCCN2CCC(C(O)(c3ccccc3)c3ccccc3)CC2)c1	·	23	·	·	7	·
Cc1ccc2c(COC(=O)c3ccccc3OC(F)F)cc(=O)oc2c1	4	8	18	66	54*	7
O=C(NCC1CCN(C(=O)C(=O)c2cccs2)CC1)c1cccnc1	·	1	·	·	2	·

Screening results: PubChem BioAssay, The Scripps Research Institute Molecular Screening Center
